Screens deposited in PubChem BioAssay by Sanford-Burnham Center for Chemical Genomics.
The list is a sample of the results.
Apaf-1 act: activates human Apaf-1 apoptosome; Apaf-1 apoptosome caspase-3 activation, DEVD-Rh110 fluorescence; hits give low values; 0.31% of 330,000 active; activity change, negative = activation, % at 20 µM;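 active = activity change at or below -40% at 20 µM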
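Schedule: 30 min preincubation, 50 min reaction, room temperature / System: biochemical Apaf-1 apoptosome reconstitution / Medium: 20 mM HEPES pH 7.5 with CHAPS, BSA / Evaluation: Caspase-3 cleavage activity downstream of Apaf-1 activation / Detection: Caspase-3-released Rh110 fluorescence, 540 nm emission, 480 nm excitation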
Rh110 interf act: counter-screen for Apaf-1 activators: fluorescence interference; shares compounds with Apaf-1 act; Rh110 fluorescence interference, quenched caspase reaction, Ex480/Em540; fluorescence interference (activity change), % at 20 µM, hits read low; 980 tested, under 10 active;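 active = mean activity change at or below -40% when tested at 20 µM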
Apaf-1 act conf: confirmation of human Apaf-1 activators. activity change, negative = activation, % at 20 µM. reconstituted apoptosome caspase-3 activity, DEVD-Rh110 fluorescence; hits give low values. shares compounds with Apaf-1 act. 5% of 980 active;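 active = mean activity change at or below -40%, meaning activation of 40% or more, at 20 µM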
Numbers without * were called inactive; / = no result given.

SMILES	Apaf-1 act	Rh110 interf act	Apaf-1 act conf
COc1ccc2nc3ccccc3nc2c1N	92.3	/	/
Cc1ccc2c(CN3CCCCC3C)cc(=O)oc2c1C (configuration not stated)	-49.6*	3.6	9.5
O=C(NNc1ccccc1C(F)(F)F)c1cccs1	-107.0*	4.1	7.8
O=C(Nc1cccc(C(F)(F)F)c1)c1ccc2nc(-c3ccco3)c(-c3ccco3)nc2c1	65.8	/	/
COC(=O)c1cccnc1-n1c(=O)c2cccnc2n(Cc2cccc([N+](=O)[O-])c2)c1=O	-65.2*	-1.9	12.2
C=CCN1C=C2C(=O)C(C)(OC(=O)CCC(=O)OC)C(=O)C(Br)=C2C=C1c1ccc(OC)cc1 (configuration not stated)	67.2	/	/
CN(c1ccccc1)S(=O)(=O)c1cccc(C(=O)NCc2ccccc2CN2CCCC2)c1	52.0	/	/
CC1(C)S/C(=N/N=C/c2ccco2)NC1=O	-61.3*	14.2	17.2
Cc1cc(-c2ccc(N=Nc3c(S(=O)(=O)O)cc4cc(S(=O)(=O)O)cc(N)c4c3O)c(C)c2)ccc1N=Nc1c(S(=O)(=O)O)cc2cc(S(=O)(=O)O)cc(N)c2c1O	98.3	/	/
CNC[C@H](Cc1cccc2ccccc12)NC[C@H](CCSC)NCC1CCC(C(C)(C)C)CC1 (some centres not stated)	64.7	/	/
CC(=O)c1ccc(Nc2nc(-c3cccnc3)cs2)cc1	-208.2*	15.9	13.5
Nc1nc2c(s1)CCc1c-2cnn1-c1ccccc1	92.6	/	/
N=C1CCC(=N)c2c1c(O)c1ccccc1c2O	77.4	/	/
CCN(CC(=O)NCc1cccs1)C(=O)CCCOc1ccc(C(C)(C)C)cc1	42.1	/	/
CN(C)CCOc1ccc(-c2c(-c3ccccc3)sc3ccccc23)cc1	77.5	/	/
Cn1c2c(c(=O)n(C)c1=O)CN(CCCN1CCOCC1)CN2	-59.0*	6.6	2.0
Nc1ccc2nn(-c3ccccc3)nc2c1	93.2	/	/
CCCCOc1cc(NCc2ccccc2)c2ncn(C(C)C)c2c1	61.2	/	/
Nc1ccc2nc(-c3ccccc3)c(-c3ccccc3)nc2c1	64.6	/	/
CCCCc1nc(N2CCN(C(=O)c3ccco3)CC2)c(C#N)c2c1CCCC2	41.8	/	/
CC(C)Cn1c(N)c(C(=O)NCC2CCCO2)c2nc3ccccc3nc21 (configuration not stated)	65.0	/	/
FC(F)(F)c1cc(CCN2CCNC[C@@H]2c2ccccc2)cc(C(F)(F)F)c1	60.6	/	/
COc1ccc(/C=C2/C(=O)N(c3c(F)c(F)c(F)c(F)c3F)N=C2C)cc1	53.8	/	/
CC(C)C[C@H](NC(=O)c1nc[nH]c1C(=O)N[C@@H](CCCCN)C(=O)OC(C)(C)C)C(=O)OC(C)(C)C	42.6	/	/
CCOCCCNC1=C(Cl)C(=O)c2ccccc2C1=O	47.9	/	/
SMILES	Apaf-1 act	Rh110 interf act	Apaf-1 act conf
CC(C)NC[C@@H](O)c1ccc(O)c(O)c1	42.7	/	/
Cc1ccc2c(c1)C(O)(C1COC(C)(C)CC1=O)C(=O)N2C (configuration not stated)	-573.3*	-3.6	8.1
c1ccc2c(C[C@@H]3CNCCN3CCC34CC5CC(CC(C5)C3)C4)cccc2c1	65.7	/	/
O=C1C(O)=C(O)C(=O)c2ccccc21	92.1	/	/
CCOc1ccccc1NC(=O)c1cc(-c2ccccn2)nc2ccccc12	52.8	/	/
CCOc1cc(/C=C2/C(=O)N(c3ccccc3)N=C2C)ccc1OC(=O)c1cccs1	69.4	/	/
Cc1ccc2ccc(C3C(=O)c4ccccc4C3=O)nc2c1	-169.6*	9.9	8.0
CCOC(=O)C1CCN(c2cc3c(cc2NC(=O)c2ccccc2OCC)n(C)c(=O)n3C)CC1	40.4	/	/
C#CCOCCOCCOCCNc1nc(N2CCN(C(=O)[C@H](CCCCN)n3cc(CN)nn3)CC2)nc(N2CCN(C(=O)[C@H](CCCCN)n3cc([C@@H](N)[C@H](C)CC)nn3)CC2)n1	40.2	/	/
Cc1ccc(NC(=O)N(CCC#N)Cc2ccccc2)cc1	-471.1*	-13.4	2.3
CCOC(=O)C1CCCN(C2CCN(Cc3nc(Cc4ccccc4)no3)CC2)C1 (configuration not stated)	-72.0*	-0.2	11.0
Nc1ccc(O)c2ccccc12	67.7	/	/
COC(=O)C1=C(C)N(Cc2ccccc2)C(=NCc2ccccc2)N[C@H]1c1ccccc1	47.2	/	/
N#CC1=C(N)C(C#N)(C#N)[C@H](c2ccoc2)[C@H]2CN(Cc3ccccc3)CC=C12	59.1	/	/
COc1ccc(N=C2C(=Nc3ccc(OC)cc3)N(c3ccc(OC)cc3)C(=S)N2c2ccccc2)cc1	74.7	/	/
CC(C)c1nc(SCC(=O)c2c[nH]c3ccccc23)n[nH]1	-41.2*	0.6	5.8
COC(=O)CCC(=O)OC1(C)C(=O)C2=CN(CCCOC(C)C)C(c3ccc(OC)cc3)=CC2=C(Br)C1=O (configuration not stated)	79.3	/	/
NC(N)=N/N=C/c1ccc(OCc2ccccc2)c(OCc2ccccc2)c1	60.7	/	/
CC1=CC(C)(C)N2C(=O)C(=Nc3ccc(O)cc3)c3cccc1c32	90.2	/	/
O=C(Nc1ccncc1NC(=O)c1cccc([N+](=O)[O-])c1)c1cccc([N+](=O)[O-])c1	-40.3*	-1.7	-1.3
O=C(NCCNc1ccc2ccccc2c1)c1cccn2c(=O)c3sccc3nc12	50.8	/	/
COc1ccc(S(=O)(=O)N2CCN(c3ccc4nnc(-c5ccccc5)n4n3)CC2)cc1	64.9	/	/
COCCCNC(=O)c1c(N)n(-c2cccc(S(N)(=O)=O)c2)c2nc3ccccc3nc12	43.3	/	/
CN(CC(=O)Nc1ccc(Cl)c(Cl)c1)C(=O)C12CC3CC(CC(C3)C1)C2	-86.3*	-4.0	19.8
CCCN1CCCc2cc(CN)ccc21	83.9	/	/
SMILES	Apaf-1 act	Rh110 interf act	Apaf-1 act conf
O=C(Nc1ncn[nH]1)c1c(Cl)ccc(Cl)c1Cl	-46.6*	-2.5	9.7
COC(=O)c1ccc(C(=O)OC)c(NC(=O)CN2CCN(c3ccccc3)CC2)c1	-190.9*	-0.8	12.5
CC[C@@H](C)[C@@H]1CN([C@@H](CN2CCC[C@H]2CN2C(N)=NC[C@H]2C(C)C)C(C)C)C(=N)N1CCc1ccc(Cl)c(Cl)c1	51.0	/	/
N#Cc1ccc(C23CC4(C2)[C@H](CN(Cc2ccc(-c5ccccc5)cc2)[C@@H]4c2ccccc2)C3c2ccc(C(F)(F)F)cc2)cc1 (some centres not stated)	44.8	/	/
CS(=O)(=O)N(CC(=O)Nc1ccccc1C(=O)N1CCOCC1)c1cccc(F)c1	-57.3*	3.5	-0.8
COc1ccc(S(=O)(=O)Nc2cc(SCC(=O)O)c(O)c3ccccc23)cc1	85.5	/	/
O=C1C(NS(=O)(=O)c2cccs2)=C(N2CCN(c3cccc(Cl)c3)CC2)C(=O)c2ccccc21	57.8	/	/
